Compounds with a hit are over-represented: about 2.3% of the library has one in this group of screens.
PPC-1+TRAIL kill: compounds killing PPC-1 cancer cells with TRAIL present, primary screen, TRAIL potentiator project, ATPLite luminescence, uHTS; actives 0.41% (n = 220,000); AID 1443, 2008; cell killing (% activity), % at 4 µM or 5 µM; PPC-1 cells + TRAIL, ATPLite viability luminescence;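 active = cell killing above 50% in the first pass at 4 µM, then a duplicate retest at 5 µM averaging 50% or more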
STAT3 act: IL-6 driven STAT3 reporter potentiators, primary screen, U3A cells, luciferase, luminescence, MLSCN library; IL-6 STAT3-luciferase reporter; 100% = signal with IL-6 EC80 alone; activation (% of control), % at 5.6 µM; actives 0.91% (n = 190,000);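 active = activation above the screen-wide mean of compound activation plus 3 SD, cut at about 130% in these data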
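Detection: reporter luminescence signal / Assay system: STAT1-lacking human U3A cells, STAT3 luciferase reporter / Incubation: compound pre-incubation 1 h before IL-6, then 6 h stimulation at 37 °C / Control set: IL-6-only high control / Read-out: % activation relative to IL-6 control / Probe or stimulus: Interleukin-6, 33 ng/mL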
HSP90 refold inh: HSP90 inhibitors, primary screen, cell lysate, luminescence; inhibition, % at 5.6 µM; Rabbit reticulocyte lysate, luciferase refolding luminescence, 3 h; Heat shock protein HSP 90 (rabbit reticulocyte lysate; luciferase refolding); actives 0.91% (n = 290,000);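 active = inhibition above the screen-wide mean plus 3 SD, computed separately per campaign, cut at about 16% in these data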;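 also: inhibitors lower the luminescence because luciferase stays unfolded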
TRAIL sens C8: viability loss with TRAIL in NB7+C8 cells, primary screen, TRAIL sensitizer project, cell-based, ATPlite luminescence. inhibition (viability loss, TRAIL sensitization), % at 10 µM. actives 1% (n = 360,000);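 active = compounds causing at least 50% loss of cell viability in the single-dose screen, relative to plate controls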
STAT1 blocker: STAT1 signaling inhibitors, primary screen, cell-based, HTS, luciferase reporter; NIH 3T3 STAT1-luciferase reporter, IFN-gamma, luminescence; inhibition, % at 5.5 µM; actives 0.35% (n = 200,000); AID 920, 2007;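 active = inhibition above a set limit, the mean inhibition across all tested compounds plus 3 SD, cut at about 34% in these data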
STAT3 inh-1: IL-6 driven STAT3 reporter inhibitors, primary screen, U3A cells, luciferase, luminescence, MLSCN library | inhibition, % at 5.5 µM | IL-6 STAT3-luciferase reporter; host cell line lacks STAT1 | actives 0.89% (n = 190,000);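 active = inhibition above the mean inhibition across all screened compounds plus 3 SD, cut at about 44% in these data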
STAT3 inh-2: STAT3 reporter inhibitors, retest of hits, confirmation, U3A cells, luciferase, luminescence. inhibition, % at 5.7 µM. shares compounds with STAT3 inh-1. actives 45% (n = 1,200). IL-6 STAT3 luciferase reporter; cell line lacks STAT1. AID 1265, 2008;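 active = inhibition above the hit cutoff computed for the primary STAT3 screen, cut at about 44% in these data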
NFkB inh STAT3ct: NF-kB reporter inhibitors in human cells, confirmation, counter-screen for STAT3 inhibitor project, cell-based, HEK293T, luciferase, TNF-alpha stimulus | shares compounds with STAT3 inh-1 | actives 36% (n = 1,200) | AID 1308, 2008 | inhibition, % at 5.7 µM | TNF-alpha induced;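 active = inhibition above the mean of solvent-only control wells plus 3 SD, cutoff set per campaign, cut at about 13% in these data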
STAT1 inh 2: STAT1 reporter inhibitors, IFN-gamma induced, confirmation, counter-screen for STAT3 inhibitor project, cell-based, NIH 3T3, luciferase luminescence. shares compounds with STAT3 inh-1. NIH 3T3 STAT1-luciferase reporter. inhibition, % at 5.7 µM. actives 27% (n = 1,200). AID 1317, 2008;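 active = inhibition above the mean plus 3 SD of solvent-only control wells, limit set per screening run, cut at about 16% in these data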
PPC-1 tox: cytotoxicity in PPC-1 cells, confirmation, cytotoxicity control for TRAIL apoptosis potentiator project, cell-based, ATP content luminescence | shares compounds with PPC-1+TRAIL kill | PPC-1 viability, ATPlite luminescence, overnight | cytotoxicity, % at 5 µM | actives 50% (n = 1,200);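 active = reconfirmed compounds whose average cytotoxicity reaches 50% or more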
HSP90 confirm: HSP90 inhibitors, confirmation, cell lysate, luminescence; shares compounds with HSP90 refold inh; rabbit reticulocyte lysate, luciferase refolding luminescence, 3 h; inhibition, % at 5.9 µM; actives 64% (n = 2,300); AID 1846, 2009; in the data active = inhibition above about 18%
luciferase ctr: firefly luciferase inhibitors, HSP90 counter-screen, confirmation, artefact control for HSP90 inhibitor project, biochemical, luminescence, triplicate | actives 48% (n = 2,300) | inhibition, % at 5.9 µM | shares compounds with HSP90 refold inh | purified native firefly luciferase;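 active = inhibition above the mean inhibition of all tested sample wells plus 3 SD, cut at about 10% in these data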
Target sequence (P08659 whole entry, looked up): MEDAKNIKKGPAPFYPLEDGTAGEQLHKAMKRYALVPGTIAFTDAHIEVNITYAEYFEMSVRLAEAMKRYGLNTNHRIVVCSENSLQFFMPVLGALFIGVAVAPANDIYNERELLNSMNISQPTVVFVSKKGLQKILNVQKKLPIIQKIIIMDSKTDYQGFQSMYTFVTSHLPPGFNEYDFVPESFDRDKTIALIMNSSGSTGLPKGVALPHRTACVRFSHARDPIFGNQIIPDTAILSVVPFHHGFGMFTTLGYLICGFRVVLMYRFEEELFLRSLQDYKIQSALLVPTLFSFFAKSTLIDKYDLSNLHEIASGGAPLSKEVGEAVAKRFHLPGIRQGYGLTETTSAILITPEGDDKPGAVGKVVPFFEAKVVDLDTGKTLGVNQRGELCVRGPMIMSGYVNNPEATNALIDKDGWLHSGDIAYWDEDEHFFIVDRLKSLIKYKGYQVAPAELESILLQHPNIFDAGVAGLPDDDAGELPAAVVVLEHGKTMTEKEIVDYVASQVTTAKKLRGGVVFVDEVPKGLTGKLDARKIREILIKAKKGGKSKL
Large screens that a line does not name were inactive (follow-up assays come after a bar, where shown).

COc1cc(CNc2ncnc3c2[nH]c2ccc(C)cc23)cc(OC)c1	none (no result: STAT3 act, STAT1 blocker, STAT3 inh-1)
COCCNC(=O)C(=O)Nc1cccc(Br)c1	none
CC(C)C(=O)NC(=S)NCC(=O)c1ccccc1	none
COC(=O)c1ccccc1OCCCOc1ccc(C)cc1OC	HSP90 refold inh 94, STAT3 inh-1 59 (no result: PPC-1+TRAIL kill, TRAIL sens C8) | STAT3 inh-2 inactive | NFkB inh STAT3ct inactive | STAT1 inh 2 inactive | HSP90 confirm 100 | luciferase ctr inactive
COc1ccc(/C=N/Nc2nc3ccccc3s2)cc1O	HSP90 refold inh 22, STAT3 inh-1 60 | STAT3 inh-2 inactive | NFkB inh STAT3ct inactive | STAT1 inh 2 inactive | PPC-1 tox inactive | HSP90 confirm 55 | luciferase ctr 49
CCCCCn1c2c(c(=N)c3ccccc31)CCC2	none (no result: STAT3 act, STAT1 blocker, STAT3 inh-1)
CN=c1scc(-c2ccccc2Br)n1/N=C/c1ccc[nH]1	HSP90 refold inh 62, STAT3 inh-1 58 (no result: TRAIL sens C8) | STAT3 inh-2 inactive | NFkB inh STAT3ct inactive | STAT1 inh 2 inactive | HSP90 confirm 72 | luciferase ctr 70
COc1ccc(-c2cc(C3CCN(c4cc(Cl)nc(N)n4)CC3)[nH]n2)cc1	none
c1ccc2sc(-c3ccc4c(c3)OCO4)nc2c1	PPC-1+TRAIL kill 58, HSP90 refold inh 19, TRAIL sens C8 73, STAT3 inh-1 70 | STAT3 inh-2 inactive | NFkB inh STAT3ct inactive | STAT1 inh 2 inactive | HSP90 confirm 60 | luciferase ctr 56
Cc1ccc(-c2nnc(SCC(=O)Nc3ccccc3F)o2)cc1	PPC-1+TRAIL kill 76, HSP90 refold inh 54, TRAIL sens C8 72, STAT3 inh-1 56 | STAT3 inh-2 inactive | NFkB inh STAT3ct inactive | STAT1 inh 2 inactive | PPC-1 tox 70 | HSP90 confirm 31 | luciferase ctr 29
CN(Cc1ccon1)C(=O)CC1C(=O)NCCN1Cc1cccc(Oc2ccccc2)c1 (centres undefined)	none
Cc1nn(C)c(C)c1CNC(=O)c1cnn2c1NC(c1ccccc1)CC2C(F)(F)F (centres undefined)	none
Cc1ccc(N2CC(O)=C(c3ccccc3)C2=N)cc1	none
CN(C)C(/C=C/Nc1cccc([N+](=O)[O-])c1)=C(C#N)C#N	none
O=C(Nc1cccc(S(=O)(=O)N2CCCCCC2)c1)c1ccc(Cl)nc1	none (no result: PPC-1+TRAIL kill, STAT3 act, HSP90 refold inh, STAT1 blocker, STAT3 inh-1)
Cc1ccc(CN2CCN(CC(C)C)C(CCO)C2)s1 (centres undefined)	none
Cc1ccc(NC2=Nc3ccccc3CS2)cc1	HSP90 refold inh 26, TRAIL sens C8 55, STAT3 inh-1 59 | STAT3 inh-2 inactive | NFkB inh STAT3ct inactive | STAT1 inh 2 inactive | HSP90 confirm 48 | luciferase ctr 43
Cc1ccc(C)c(C(=O)COC(=O)c2ccc(C)c(S(=O)(=O)N3CCOCC3)c2)c1	none (no result: PPC-1+TRAIL kill, STAT3 act, HSP90 refold inh, STAT1 blocker, STAT3 inh-1)
CCN(CC)CC(=O)Nn1c(C)nc2c(ncn2-c2ccccc2)c1=O	none (no result: STAT3 act, STAT1 blocker, STAT3 inh-1)
CC(C)(C)C(=O)Nc1ccc(-c2cn3ccsc3n2)cc1	PPC-1+TRAIL kill 91, HSP90 refold inh 29, TRAIL sens C8 90, STAT3 inh-1 72 | STAT3 inh-2 inactive | NFkB inh STAT3ct inactive | STAT1 inh 2 inactive | PPC-1 tox 90 | HSP90 confirm 49 | luciferase ctr 33
CCOc1ccc(OCc2cccc(C(=O)N3CCCC3)c2)cc1	HSP90 refold inh 21, STAT1 blocker 42, STAT3 inh-1 53 | STAT3 inh-2 inactive | NFkB inh STAT3ct 17 | STAT1 inh 2 inactive | HSP90 confirm 30 | luciferase ctr 26
N/C(=N\OC(=O)c1ccc(Cl)cc1)c1ccccn1	HSP90 refold inh 57, TRAIL sens C8 69, STAT3 inh-1 87 | STAT3 inh-2 inactive | NFkB inh STAT3ct inactive | STAT1 inh 2 inactive | PPC-1 tox inactive | HSP90 confirm 20 | luciferase ctr 89
COc1ccc(C(=O)NCCC2=CCCCC2)cc1	HSP90 refold inh 32, STAT3 inh-1 52 | STAT3 inh-2 inactive | NFkB inh STAT3ct inactive | STAT1 inh 2 inactive | HSP90 confirm 54 | luciferase ctr 48
Cc1cccc(-n2ncc3c(N4CCOCC4)ncnc32)c1	PPC-1+TRAIL kill 79, HSP90 refold inh 54, TRAIL sens C8 84, STAT3 inh-1 78 | STAT3 inh-2 62 | NFkB inh STAT3ct 28 | STAT1 inh 2 inactive | PPC-1 tox 78 | HSP90 confirm 77 | luciferase ctr 68
Cc1ccc(-n2cc(C(=O)c3ccccc3O)cn2)cc1	HSP90 refold inh 31, TRAIL sens C8 60, STAT3 inh-1 79 | STAT3 inh-2 inactive | NFkB inh STAT3ct 37 | STAT1 inh 2 inactive | HSP90 confirm 61 | luciferase ctr 48
COc1ccc(-n2ncc3c(NC(C)C)ncnc32)cc1	HSP90 refold inh 17, STAT3 inh-1 56 | STAT3 inh-2 inactive | NFkB inh STAT3ct inactive | STAT1 inh 2 inactive | HSP90 confirm 43 | luciferase ctr 31
O=C(O)c1ccc2nc(-c3ccccc3)sc2c1	HSP90 refold inh 95, STAT1 blocker 36, STAT3 inh-1 79 | STAT3 inh-2 46 | NFkB inh STAT3ct 18 | STAT1 inh 2 inactive | HSP90 confirm 95 | luciferase ctr 79
O=C(NC(=S)Nc1ccccc1C(F)(F)F)c1ccccc1F	none
C=CCN1CCN(C(c2ccccc2OC)c2nnnn2C(C)(C)C)CC1 (centres undefined)	none (no result: PPC-1+TRAIL kill)
COc1ccc(-n2cc(-c3ccccc3)[n+]3c2CCCCC3)cc1	none
COC(=O)C1=C(C)N(C)C(=O)NC1c1c(O)ccc2ccccc12 (centres undefined)	none (no result: PPC-1+TRAIL kill, STAT3 act, STAT1 blocker, STAT3 inh-1)
CCc1nn2cc(-c3ccccc3)nc2s1	PPC-1+TRAIL kill 58, HSP90 refold inh 65, TRAIL sens C8 71, STAT3 inh-1 91 | STAT3 inh-2 69 | NFkB inh STAT3ct 38 | STAT1 inh 2 inactive | PPC-1 tox 57 | HSP90 confirm 81 | luciferase ctr 73

Screens: PubChem, several laboratories
